Assay results of several laboratories.
Compare with care: the assays were run in different laboratories.
MTNR1B: Melatonin receptor type 1B (MTNR1B, Homo sapiens, UniProt P49286)
HTR1B: 5-hydroxytryptamine receptor 1B (HTR1B, Homo sapiens, UniProt P28222)

For CC(C)c1ccc(CNc2cccc(-c3nnc[nH]3)c2)cc1, the Ki was 3720 nM (MTNR1B; cell-free assay).
For O=C1c2ccccc2CCN1CCCCN1CCN(c2cccc(Cl)c2Cl)CC1, the Ki was 73 nM (HTR1B; ligand displacement, radioligand).
C[C@H](C(=O)N[C@@H]1COc2ccccc2[C@H]1S(C)(=O)=O)c1ccc(F)cc1 gave an EC50 of 28 nM (Metabotropic glutamate receptor 7 (GRM7, Homo sapiens, UniProt Q14831); cAMP, agonist, luciferase).
The EC50 of CCC(=O)NC1Cc2ccccc2C(c2ccccc2)C1 (centres unmarked) is reported as 1.58 nM (MTNR1B; GTPγS binding, agonist, radiometric; cell membranes).
With Cc1cc2nc3c(=O)[nH]c(=O)nc-3n(C[C@H](O)[C@H](O)[C@H](O)COP(=O)(O)OP(=O)(O)OC[C@H]3O[C@@H](n4cnc5c(N)ncnc54)[C@H](O)[C@@H]3O)c2cc1C the Kd was 23700 nM (Protein PRRC2C (Homo sapiens, UniProt Q9Y520); binding; lysate).
With Cc1cc(Nc2cc3ncccc3c(N[C@@H]3C[C@H]4CC[C@@H](C3)N4CCC#N)n2)n[nH]1 the Kd was 96 nM (Death-associated protein kinase 1 (DAPK1, Homo sapiens, UniProt P53355); binding, competition with immobilised ligand).
O=C(NCCc1cccc2ccccc12)C1CCC1 has an EC50 of 1660 nM (MTNR1B; cAMP, agonist, TR-FRET).
The Ki of COc1ccc2c(c1)C(=O)C1(Cc3ccccc3C1)O2 is reported as 100000 nM (Peptidyl-prolyl cis-trans isomerase NIMA-interacting 1 (PIN1, Homo sapiens, UniProt Q13526); enzyme activity, inhibitor).
For CC(=O)NCCc1c(Cc2ccccc2)[nH]c2ccccc12, the Kb was about 100 nM (MTNR1B; cAMP, antagonist, TR-FRET).
The Ki of Clc1ccc(CNc2cccc(-c3nnc[nH]3)c2)c(Br)c1 is reported as 1410 nM (MTNR1B; cell-free assay).
Nc1nc(NCc2ccc(Oc3ccccc3)cc2)nc(-c2c(F)cccc2CO)n1 has a Ki of 1100 nM (MTNR1B; cell-free assay, radioligand).
CCCCN1CCC(COC(=O)c2ccc(N)c(OCF)c2)CC1 gave a Ki of over 10000 nM (HTR1B; cell-free assay, radioligand).
CCc1ccc2scc(CCNC(C)=O)c2c1 gave an EC50 of 39.8 nM (MTNR1B; cAMP, agonist, TR-FRET).
C=C1CC[C@@H]2[C@](C)(CO)[C@H](O)CC[C@@]2(C)[C@@H]1CCC1=CCOC1=O has a Ki of 1500 nM (UDP-glucuronosyltransferase 2B7 (UGT2B7, Homo sapiens, UniProt P16662); enzyme activity, inhibitor; pH 7.4).
